# Assay outcomes as filed in PubChem.
# CHRM4 agonist: human M4 muscarinic receptor agonists, primary screen, CHO-K1 cells, Fluo-8 calcium fluorescence | Muscarinic acetylcholine receptor M4 (Homo sapiens), P08173 | CHO-K1 hM4/Gqi5; vehicle 0%, full acetylcholine response 100% | activation, % at 3 µM | 360,000 tested, 0.14% active | AID 624127, 2012;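 active = activation above the run mean over all test wells plus 3 SD, cut at about 32% in these data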;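 also: peak over basal fluorescence ratio per well then scaled between controls; 0% = DMSO wells and 100% = acetylcholine at EC100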
# Target sequence (P08173 whole entry, looked up): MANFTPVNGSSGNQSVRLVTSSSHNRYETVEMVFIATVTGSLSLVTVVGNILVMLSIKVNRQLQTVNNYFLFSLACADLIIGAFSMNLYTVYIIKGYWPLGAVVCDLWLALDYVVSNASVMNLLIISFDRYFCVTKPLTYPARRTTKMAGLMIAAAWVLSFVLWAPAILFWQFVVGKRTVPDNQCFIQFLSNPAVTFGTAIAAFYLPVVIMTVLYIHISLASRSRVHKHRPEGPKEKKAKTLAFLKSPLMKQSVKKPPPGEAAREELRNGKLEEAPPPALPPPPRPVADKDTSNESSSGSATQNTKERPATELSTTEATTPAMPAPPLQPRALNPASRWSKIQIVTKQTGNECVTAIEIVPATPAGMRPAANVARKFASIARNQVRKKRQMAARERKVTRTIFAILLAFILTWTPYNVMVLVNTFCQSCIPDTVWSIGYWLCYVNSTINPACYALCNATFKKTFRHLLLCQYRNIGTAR
# M4 antag: human M4 muscarinic receptor antagonists, primary screen, CHO cells, Fluo-8 calcium fluorescence; Muscarinic acetylcholine receptor M4 (Homo sapiens), P08173; CHO-hM4 cells, ACh EC80; inhibition, % at 3 µM; 360,000 tested, 0.73% active; AID 624125, 2012;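 active = inhibition above its plate's cutoff, the mean inhibition of sample wells plus 3 SD, cut at about 27% in these data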;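 also: 0% = acetylcholine EC80 with DMSO and 100% = DMSO without agonist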
# CHRM5 agonist: human M5 muscarinic receptor agonists, primary screen, CHO-K1 cells, Fluo-8 calcium fluorescence. activation, % at 3 µM. 360,000 tested, 0.19% active. CHO-K1 hM5 cells; 0% DMSO wells, 100% maximal acetylcholine response. Muscarinic acetylcholine receptor M5 (Homo sapiens), P08912;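 active = activation above the run's mean over test compounds plus 3 SD, cut at about 23% in these data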;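 also: signal is peak over basal fluorescence ratio across the kinetic read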
# M4 PAM: human M4 muscarinic receptor positive allosteric modulators, primary screen, CHO-K1 cells, Fluo-8 calcium fluorescence. AID 624126, 2012. CHO-K1 hM4/Gqi5, ACh EC20; 0% = ACh EC20, 100% = maximal ACh. 360,000 tested, 0.4% active. activation, % at 3 µM. Muscarinic acetylcholine receptor M4 (Homo sapiens), P08173;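 active = activation above its plate's cutoff, the mean activation of sample wells plus 3 SD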
# CHRM5 PAM: human M5 muscarinic receptor positive allosteric modulators, primary screen, CHO-K1 cells, Fluo-8 calcium fluorescence | Muscarinic acetylcholine receptor M5 (Homo sapiens), P08912 | CHO-K1 hM5, ACh EC20 PAM; 0% = ACh EC20, 100% = ACh EC100 | activation, % at 3 µM | 360,000 tested, 0.3% active;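 active = activation above the run cutoff, the mean activation of all test compounds plus 3 SD, cut at about 18% in these data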
#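 Assay system – human M5 receptor in CHO-K1 cells · Read-out – % activation, ACh-normalized · Technique – Fluo-8 calcium fluorescence · Dosing – single-point, 3 µM nominal · Incubation – Fluo-8 loading 80 min at 37 °C plus 30 min room temperature · Repeats – singlicate, one well per test compound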
# M5 antag: human M5 muscarinic receptor antagonists, primary screen, CHO cells, Fluo-8 calcium fluorescence. inhibition, % at 3 µM. Muscarinic acetylcholine receptor M5 (Homo sapiens), P08912. CHO-hM5 cells, ACh EC80. 360,000 tested, 0.59% active;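 active = inhibition above a per-plate cutoff, the mean of that plate's test compounds plus 3 SD, cut at about 27% in these data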;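 also: 0% = acetylcholine EC80 with DMSO and 100% = DMSO without agonist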
# An asterisk follows results filed as active; x = no result given. Sampled rows, rich in hits. Any-hit rate of the full collection: about 1.9%.
SMILES,CHRM4 agonist,M4 antag,CHRM5 agonist,M4 PAM,CHRM5 PAM,M5 antag
Cc1[nH]c2ccccc2c1C(=O)C(=O)N1CC2CC(C1)c1cccc(=O)n1C2 (stereo unspecified),1.3,-15.0,-5.3,1.5,-2.5,2.6
c1ccc(CCCN2CCN(CCOC(c3ccccc3)c3ccccc3)CC2)cc1,7.0,47.4*,-0.7,-18.0,-18.9,18.1
CN1[C@@H]2CC[C@H]1CC(OC1c3ccccc3CCc3ccccc31)C2 (stereo partly specified),6.3,99.8*,-0.8,-18.8,-18.7,99.3*
O=[N+]([O-])NC1=NCN(Cc2ccco2)CN1Cc1ccco1,0.6,-1.9,1.4,5.9,19.4*,-5.2
CN(C)c1ccc(-[n+]2c(-c3ccccc3)cc(-c3ccccc3)cc2-c2ccccc2)cc1,18.0,56.0*,-4.1,-21.1,-16.4,78.4*
CN1CN=C(N[N+](=O)[O-])N(Cc2ccco2)C1,0.5,3.8,-1.6,7.4,3.6,-3.2
COc1ccc(CN2C(=O)NC(=O)/C(=C/c3ccoc3)C2=O)cc1,16.1,-8.2,28.6*,-5.2,-4.4,1.6
CCC(=O)OC(Cc1ccccc1)(c1ccccc1)[C@H](C)CN(C)C (stereo partly specified),2.5,7.4,-5.9,0.7,-1.2,-2.3
CC1CCC(NCCc2ccc3c(c2)OCO3)CC1 (stereo unspecified),2.0,31.7*,-5.7,-12.4,-11.7,-2.0
CCCC[N+]1(C)[C@@H]2CC(OC(=O)[C@H](CO)c3ccccc3)C[C@H]1[C@@H]1O[C@@H]12 (stereo partly specified),-0.5,92.3*,-1.6,-18.8,-18.5,71.6*
COc1c(OP2(=S)OCC(C)(C)CO2)cnn(C2CCCCC2)c1=O,3.1,4.4,2.5,1.9,1.5,-3.5
CC(=O)OCC[N+](C)(C)C,95.8*,79.0*,99.8*,-20.7,-13.4,97.7*
Cc1ccc(S(=O)(=O)N[C@@H](CCCCN)C(=O)CCl)cc1,1.1,-7.0,39.3*,-2.4,-16.3,-8.1
O=P1(c2ccccc2)Nc2ccccc2N1c1ccccc1 (stereo unspecified),-1.1,3.4,-10.7,-7.2,-14.8,11.1
NCCc1ccc(OCc2ccccc2)c(OCc2ccccc2)c1,33.7*,21.2,9.8,8.3,15.1,2.5
Fc1ccc(C(OCCN2CCCC2)c2ccc(Br)cc2)cc1 (stereo unspecified),8.8,16.3,-5.1,-34.1,-17.8,37.7*
CCN1CCN(Cc2cc(Br)cc(OC)c2O)CC1,2.4,39.2*,-12.7,-26.2,-19.0,2.2
Cc1[nH]c2ccc(OC(F)(F)F)cc2c1CCNCc1cccc([N+](=O)[O-])c1,24.4,16.1,17.5,-10.5,-12.8,28.5*
CN1CCN(CCC(C#N)(c2ccccc2)c2ccccc2)CC1,0.8,39.8*,-14.3,-16.1,-49.4,50.1*
C[C@H]1CC[C@@H]2N(C1)C[C@H]1[C@@H]3C[C@H]4[C@@H](CC(=O)[C@H]5C[C@@H](O)CC[C@@]54C)[C@@H]3CC[C@H]1[C@]2(C)O,1.1,84.5*,-5.9,-18.2,-7.7,1.0
CCOc1cccc(CNCCc2c(C)[nH]c3ccc(OC(F)(F)F)cc23)c1O,43.3*,29.2*,23.6*,-11.7,-14.6,42.3*
C[C@]12CC[C@H](O)CC1C(=O)CC1C2CC[C@@]2(C)C1CC[C@@H]2O (stereo partly specified),1.8,-11.8,-5.4,3.6,-3.1,-2.8
Cc1nc2ccc(Br)cc2c(=O)n1-c1ccc([N+](=O)[O-])c(C(F)(F)F)c1,12.3,20.2,11.4,-11.9,-26.9,31.6*
COC(=O)C(O)(c1ccc(NC(=S)NC(=O)c2ccc(Cl)cc2Cl)c(C)c1)C(F)(F)F (stereo unspecified),21.8,11.4,11.3,-18.5,-13.6,27.4*
C=CCn1c(O)c(C=NC2CCN(Cc3ccccc3)CC2)c(=O)[nH]c1=O,1.4,-6.7,-7.8,12.3*,-2.4,5.2
SMILES,CHRM4 agonist,M4 antag,CHRM5 agonist,M4 PAM,CHRM5 PAM,M5 antag
CCOC(=O)c1ccccc1C(=O)OCC,0.4,-2.5,-0.1,-1.7,3.3,-9.7
CN1[C@@H]2CC[C@H]1CC(OC(=O)C1C=Nc3ccccc31)C2 (stereo partly specified),1.8,8.6,-0.8,-12.3,-6.2,4.4
Brc1ccc2c(c1)C(OC1CN3CCC1CC3)c1ccccc1CS2 (stereo unspecified),10.3,100.4*,-1.1,-41.0,-18.6,100.3*
C#C[C@@]1(O)CCC2C3CCC4=C/C(=N/OCC(=O)NC(C(=O)NC(CC(C)C)C(=O)O)C(C)C)CC[C@]4(C)C3CC[C@@]21C (stereo partly specified),0.1,1.3,-5.3,0.5,-3.0,7.3
CP(=O)(O)CCCN,0.1,-2.0,2.5,4.0,3.4,-7.7
O=C(/C=C/c1ccccc1)NCCc1cnc[nH]1,0.2,2.7,1.1,-3.8,-2.2,1.0
Nc1cccc(SC2CC(=O)N(c3ccc(Cl)cc3C(=O)c3ccccc3)C2=O)c1 (stereo unspecified),1.5,-8.7,-1.5,-0.3,-5.9,27.3*
C[N+]1(C)[C@@H]2CC[C@H]1CC(OC(=O)C(c1ccccc1)c1ccccc1)C2 (stereo partly specified),16.5,98.8*,-3.4,-17.7,-17.1,99.2*
c1cc2c(cc1CCNC1C3CC4CC(C3)CC1C4)OCO2 (stereo unspecified),2.9,23.5,-6.3,-9.2,-11.0,3.2
CN1C(C(=O)N2CCC3(CC2)OCCO3)=CC(c2ccc(F)cc2)=NS1(=O)=O,1.8,4.4,0.3,-6.8,-7.3,14.8
COC(=O)C(O)(c1ccc(NC(=S)NC(=O)c2ccc(Cl)cc2Cl)cc1)C(F)(F)F (stereo unspecified),16.5,11.2,10.7,-19.1,-8.4,15.4
Cc1cc(Cl)ccc1C(=O)C1CCCN(C2CCSCC2)C1 (stereo unspecified),2.0,33.3*,-9.3,-23.8,-20.4,10.9
